Reference: ChEMBL document CHEMBL5230083, “Novel 2, 5-diketopiperazine derivatives as potent selective histone deacetylase 6 inhibitors: Rational design, synthesis and antiproliferative activity” (Eur J Med Chem, 2020)

How the values were obtained:
[1] = target: Histone deacetylase 1 (Homo sapiens, UniProt Q13547); test: Inhibition of HDAC1 (unknown origin) using Fluor de lys as substrate by fluorescence based analysis
[2] = target: T1, Protein deacetylase HDAC6 (Homo sapiens, UniProt Q9UBN7); test: Inhibition of HDAC6 (unknown origin) using Fluor de lys as substrate by fluorescence based analysis
T1 sequence (Q9UBN7 whole entry): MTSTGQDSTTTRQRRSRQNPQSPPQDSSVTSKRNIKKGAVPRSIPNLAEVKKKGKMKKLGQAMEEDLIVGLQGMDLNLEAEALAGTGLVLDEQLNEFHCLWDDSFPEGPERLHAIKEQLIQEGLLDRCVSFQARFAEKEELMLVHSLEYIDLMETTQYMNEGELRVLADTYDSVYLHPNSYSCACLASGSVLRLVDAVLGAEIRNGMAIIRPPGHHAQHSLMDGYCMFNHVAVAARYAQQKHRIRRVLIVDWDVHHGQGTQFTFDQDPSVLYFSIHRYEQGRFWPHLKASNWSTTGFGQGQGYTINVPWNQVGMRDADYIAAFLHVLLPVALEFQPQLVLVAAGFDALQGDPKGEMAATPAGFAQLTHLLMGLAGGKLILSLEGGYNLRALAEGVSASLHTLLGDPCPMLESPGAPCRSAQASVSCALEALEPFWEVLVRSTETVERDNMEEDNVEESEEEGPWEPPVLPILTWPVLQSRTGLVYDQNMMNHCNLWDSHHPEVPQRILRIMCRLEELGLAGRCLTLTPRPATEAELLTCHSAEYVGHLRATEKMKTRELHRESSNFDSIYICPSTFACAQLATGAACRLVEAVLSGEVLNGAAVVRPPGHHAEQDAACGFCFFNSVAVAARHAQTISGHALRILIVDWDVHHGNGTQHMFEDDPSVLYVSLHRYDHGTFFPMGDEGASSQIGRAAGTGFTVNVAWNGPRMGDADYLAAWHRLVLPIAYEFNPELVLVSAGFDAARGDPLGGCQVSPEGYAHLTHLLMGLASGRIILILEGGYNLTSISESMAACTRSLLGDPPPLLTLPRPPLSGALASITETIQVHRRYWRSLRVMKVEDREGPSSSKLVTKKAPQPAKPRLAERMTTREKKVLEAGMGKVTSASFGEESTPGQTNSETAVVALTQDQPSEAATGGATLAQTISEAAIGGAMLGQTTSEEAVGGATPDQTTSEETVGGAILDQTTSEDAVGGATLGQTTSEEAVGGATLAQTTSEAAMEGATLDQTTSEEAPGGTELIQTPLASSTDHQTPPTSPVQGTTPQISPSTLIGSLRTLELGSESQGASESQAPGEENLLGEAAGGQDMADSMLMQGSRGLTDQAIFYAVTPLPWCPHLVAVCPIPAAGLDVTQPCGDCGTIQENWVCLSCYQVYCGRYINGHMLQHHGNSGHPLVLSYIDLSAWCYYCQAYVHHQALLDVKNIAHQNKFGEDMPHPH

[3] = target: Histone deacetylase 4 (Homo sapiens, UniProt P56524); test: Inhibition of HDAC4 (unknown origin) using Fluor de lys as substrate by fluorescence based analysis
Sequence of Histone deacetylase 4 (P56524 whole entry): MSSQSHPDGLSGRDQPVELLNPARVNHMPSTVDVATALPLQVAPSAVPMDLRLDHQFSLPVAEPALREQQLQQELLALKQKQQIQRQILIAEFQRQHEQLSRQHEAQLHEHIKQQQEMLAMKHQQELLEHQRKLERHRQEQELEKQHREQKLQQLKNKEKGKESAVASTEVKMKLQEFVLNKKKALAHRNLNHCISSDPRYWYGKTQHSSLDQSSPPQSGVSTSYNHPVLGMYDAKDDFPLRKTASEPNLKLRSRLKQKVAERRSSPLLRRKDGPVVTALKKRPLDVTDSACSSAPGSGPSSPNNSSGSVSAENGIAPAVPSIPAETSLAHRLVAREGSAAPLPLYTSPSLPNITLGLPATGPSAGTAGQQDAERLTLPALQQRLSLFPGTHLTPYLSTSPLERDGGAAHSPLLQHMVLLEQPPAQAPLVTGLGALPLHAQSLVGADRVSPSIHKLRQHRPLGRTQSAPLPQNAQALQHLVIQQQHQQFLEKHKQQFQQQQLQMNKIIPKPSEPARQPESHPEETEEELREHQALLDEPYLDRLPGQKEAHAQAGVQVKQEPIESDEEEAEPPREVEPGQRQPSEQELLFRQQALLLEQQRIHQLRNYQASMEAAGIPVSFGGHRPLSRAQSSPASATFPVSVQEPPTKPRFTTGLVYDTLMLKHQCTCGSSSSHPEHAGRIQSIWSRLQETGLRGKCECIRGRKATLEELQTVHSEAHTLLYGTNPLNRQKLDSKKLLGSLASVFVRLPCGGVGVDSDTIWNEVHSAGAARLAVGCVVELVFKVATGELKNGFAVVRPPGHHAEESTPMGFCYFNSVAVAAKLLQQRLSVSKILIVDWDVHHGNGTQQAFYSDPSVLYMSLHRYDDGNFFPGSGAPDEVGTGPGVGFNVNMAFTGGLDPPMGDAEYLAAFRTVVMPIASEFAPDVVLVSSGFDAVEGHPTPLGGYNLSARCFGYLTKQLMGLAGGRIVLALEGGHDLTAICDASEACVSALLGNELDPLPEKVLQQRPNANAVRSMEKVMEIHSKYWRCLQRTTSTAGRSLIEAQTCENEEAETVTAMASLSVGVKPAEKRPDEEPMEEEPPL

[4] = target: Histone deacetylase 5 (Homo sapiens, UniProt Q9UQL6); test: Inhibition of HDAC5 (unknown origin) using Fluor de lys as substrate by fluorescence based analysis
Sequence of Histone deacetylase 5 (Q9UQL6 whole entry): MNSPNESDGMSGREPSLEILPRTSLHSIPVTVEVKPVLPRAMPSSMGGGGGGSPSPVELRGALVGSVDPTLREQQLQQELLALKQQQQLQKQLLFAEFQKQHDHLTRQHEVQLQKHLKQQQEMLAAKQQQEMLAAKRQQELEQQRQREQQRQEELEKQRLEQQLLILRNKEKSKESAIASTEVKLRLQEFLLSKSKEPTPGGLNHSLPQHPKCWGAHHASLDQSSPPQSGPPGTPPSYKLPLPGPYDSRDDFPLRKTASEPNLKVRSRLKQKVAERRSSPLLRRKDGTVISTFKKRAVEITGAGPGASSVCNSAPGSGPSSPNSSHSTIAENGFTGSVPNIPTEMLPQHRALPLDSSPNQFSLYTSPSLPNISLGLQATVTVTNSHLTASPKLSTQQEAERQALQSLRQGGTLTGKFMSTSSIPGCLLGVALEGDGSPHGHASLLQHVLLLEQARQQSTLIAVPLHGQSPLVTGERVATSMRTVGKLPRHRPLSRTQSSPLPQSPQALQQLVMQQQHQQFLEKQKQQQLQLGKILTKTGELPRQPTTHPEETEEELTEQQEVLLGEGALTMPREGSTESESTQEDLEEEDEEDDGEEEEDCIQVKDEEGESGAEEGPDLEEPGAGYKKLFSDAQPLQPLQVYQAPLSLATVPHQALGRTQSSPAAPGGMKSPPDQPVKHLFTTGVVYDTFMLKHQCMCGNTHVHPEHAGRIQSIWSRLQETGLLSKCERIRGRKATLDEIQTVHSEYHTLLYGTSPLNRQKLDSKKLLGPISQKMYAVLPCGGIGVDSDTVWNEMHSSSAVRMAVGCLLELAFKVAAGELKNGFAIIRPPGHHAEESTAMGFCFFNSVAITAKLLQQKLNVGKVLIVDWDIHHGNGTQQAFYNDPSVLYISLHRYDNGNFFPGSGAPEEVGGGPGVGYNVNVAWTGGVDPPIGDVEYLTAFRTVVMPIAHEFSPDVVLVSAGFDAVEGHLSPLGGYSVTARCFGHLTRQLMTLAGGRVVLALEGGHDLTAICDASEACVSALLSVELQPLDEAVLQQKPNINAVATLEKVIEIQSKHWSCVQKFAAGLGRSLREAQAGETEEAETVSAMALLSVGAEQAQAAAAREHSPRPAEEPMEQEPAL

[5] = target: Histone deacetylase 9 (Homo sapiens, UniProt Q9UKV0); test: Inhibition of HDAC9 (unknown origin) using Fluor de lys as substrate by fluorescence based analysis
Sequence of Histone deacetylase 9 (Q9UKV0 whole entry): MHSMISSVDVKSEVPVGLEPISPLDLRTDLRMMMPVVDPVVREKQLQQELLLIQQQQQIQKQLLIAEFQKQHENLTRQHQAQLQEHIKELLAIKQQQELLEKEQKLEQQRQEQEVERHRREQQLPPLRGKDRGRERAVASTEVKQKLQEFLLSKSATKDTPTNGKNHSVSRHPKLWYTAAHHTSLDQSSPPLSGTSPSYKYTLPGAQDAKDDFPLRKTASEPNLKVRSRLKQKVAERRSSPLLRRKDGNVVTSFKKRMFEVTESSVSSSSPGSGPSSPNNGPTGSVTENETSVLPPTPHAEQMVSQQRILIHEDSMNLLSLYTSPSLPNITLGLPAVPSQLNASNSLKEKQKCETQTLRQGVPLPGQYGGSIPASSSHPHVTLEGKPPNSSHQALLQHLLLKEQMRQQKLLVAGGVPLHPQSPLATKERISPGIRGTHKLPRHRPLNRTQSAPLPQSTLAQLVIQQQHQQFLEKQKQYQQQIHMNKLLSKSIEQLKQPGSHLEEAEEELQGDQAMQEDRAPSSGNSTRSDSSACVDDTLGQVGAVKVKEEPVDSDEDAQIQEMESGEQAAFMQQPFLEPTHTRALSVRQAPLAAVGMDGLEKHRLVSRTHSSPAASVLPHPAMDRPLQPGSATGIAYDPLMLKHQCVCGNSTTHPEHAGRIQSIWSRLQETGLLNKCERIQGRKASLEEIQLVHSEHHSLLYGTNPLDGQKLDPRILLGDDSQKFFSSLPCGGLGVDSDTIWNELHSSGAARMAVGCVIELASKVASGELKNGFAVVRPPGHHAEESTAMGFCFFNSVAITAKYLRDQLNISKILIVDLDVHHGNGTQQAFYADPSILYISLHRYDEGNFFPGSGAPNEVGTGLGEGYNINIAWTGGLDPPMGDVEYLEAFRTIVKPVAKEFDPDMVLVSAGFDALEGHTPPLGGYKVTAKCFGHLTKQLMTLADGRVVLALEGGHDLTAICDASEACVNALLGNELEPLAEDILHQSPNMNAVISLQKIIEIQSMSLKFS

[6] = target: Polyamine deacetylase HDAC10 (Homo sapiens, UniProt Q969S8); test: Inhibition of HDAC10 (unknown origin) incubated for 1 hr by TR-FRET analysis
Sequence of Polyamine deacetylase HDAC10 (Q969S8 whole entry): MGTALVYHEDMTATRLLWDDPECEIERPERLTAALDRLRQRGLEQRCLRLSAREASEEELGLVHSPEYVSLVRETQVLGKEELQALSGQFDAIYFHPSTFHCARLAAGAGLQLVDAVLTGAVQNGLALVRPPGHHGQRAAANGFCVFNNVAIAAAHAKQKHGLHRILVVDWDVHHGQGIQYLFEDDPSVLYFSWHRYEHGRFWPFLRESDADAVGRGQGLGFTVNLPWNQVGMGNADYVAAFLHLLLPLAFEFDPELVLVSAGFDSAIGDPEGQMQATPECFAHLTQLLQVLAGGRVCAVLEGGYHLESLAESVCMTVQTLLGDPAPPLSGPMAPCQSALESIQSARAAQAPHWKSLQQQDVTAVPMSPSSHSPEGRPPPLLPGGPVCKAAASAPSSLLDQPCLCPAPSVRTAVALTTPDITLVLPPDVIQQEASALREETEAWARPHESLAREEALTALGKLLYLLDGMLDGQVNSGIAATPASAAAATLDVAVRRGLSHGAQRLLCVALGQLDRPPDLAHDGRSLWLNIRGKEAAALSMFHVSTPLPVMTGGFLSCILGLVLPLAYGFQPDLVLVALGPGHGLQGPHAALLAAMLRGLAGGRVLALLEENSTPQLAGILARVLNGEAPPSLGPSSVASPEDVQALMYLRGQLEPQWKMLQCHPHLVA

[7] = target: Histone deacetylase 11 (Homo sapiens, UniProt Q96DB2); test: Inhibition of HDAC11 (unknown origin) using Fluor de lys as substrate by fluorescence based analysis
Sequence of Histone deacetylase 11 (Q96DB2 whole entry): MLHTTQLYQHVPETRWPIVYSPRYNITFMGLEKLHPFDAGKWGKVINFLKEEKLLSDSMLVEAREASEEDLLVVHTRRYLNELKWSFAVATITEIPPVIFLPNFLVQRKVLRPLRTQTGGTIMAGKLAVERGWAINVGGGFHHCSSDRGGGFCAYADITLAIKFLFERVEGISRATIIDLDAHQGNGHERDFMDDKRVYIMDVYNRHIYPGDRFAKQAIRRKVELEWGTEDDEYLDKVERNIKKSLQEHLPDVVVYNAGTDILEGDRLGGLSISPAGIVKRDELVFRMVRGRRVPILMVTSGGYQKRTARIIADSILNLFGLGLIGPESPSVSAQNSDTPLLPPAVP

[8] = target: Protein deacetylase HDAC6 (Homo sapiens) (UniProt Q9UBN7); test: Inhibition of HDAC6 in human HCT-116 cells assessed as increase in acetylated alpha-tubulin level incubated for 24 hrs by Western blot analysis; assay type: cell-based; conditions: dose 0.1-10 µM
How it was run: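 HCT116 cells were seeded overnight, then treated at 0.1, 1 and 10 μM for 24 h. Cells were lysed with protein extraction reagent plus EDTA-free protease inhibitors. 30 µg protein per sample was resolved by SDS-PAGE and blotted to nitrocellulose. Ac-α-tubulin and Ac-H3 were probed and detected by ECL.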

[9] = tested on: RPMI-8226; test: Antiproliferative activity against human RPMI-8226 cells assessed as cell growth at 10 uM incubated for 48 hrs by SRB assay relative to control; assay type: functional; conditions: read-out: Activity
How it was run: (§1)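 Single-concentration screen at 10 μM run by NCI on its NCI-60 human tumour panel (blood, lung, colon, CNS, melanoma, ovary, kidney, prostate, breast), following the NCI-60 published methodology. Read-out is growth percent relative to untreated cells.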

[10] = tested on: NCI-H226; test: Antiproliferative activity against human NCI-H226 cells assessed as cell growth at 10 uM incubated for 48 hrs by SRB assay relative to control; assay type: functional; conditions: read-out: Activity; how it was run: as §1
[11] = tested on: 786-0; test: Antiproliferative activity against human 786-0 cells assessed as cell growth at 10 uM incubated for 48 hrs by SRB assay relative to control; assay type: functional; conditions: read-out: Activity; how it was run: as §1
[12] = organism: Homo sapiens; test: Selectivity index, ratio of IC50 for inhibition of HDAC1 (unknown origin) to IC50 for inhibition of HDAC6 (unknown origin)
How it was run: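 Ratio of IC50 values, each from a Fluor de Lys fluorogenic HDAC assay run in duplicate.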

[13] = tested on: OVCAR-4; test: Antiproliferative activity against human OVCAR-4 cells assessed as cell growth at 10 uM incubated for 48 hrs by SRB assay relative to control; assay type: functional; conditions: read-out: Activity; how it was run: as §1
[14] = tested on: A549; test: Antiproliferative activity against human A549 cells assessed as inhibition of cell growth incubated for 72 hrs by alamar blue assay; assay type: functional, cell-based; conditions: A549, 72 h
How it was run: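 Cells grown in IMDM with 20% FBS and penicillin/streptomycin at 37 °C, 5% CO2. Compound added to plated cells for 72 h. Alamar blue (1 mM solution) then added for 5–6 h, and fluorescence read at 530/590 nm. IC50 derived for single-agent treatment.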

[15] = tested on: A549; test: Antiproliferative activity against human A549 cells assessed as inhibition of cell growth incubated for 72 hrs in presence of adriamycin by alamar blue assay; assay type: functional, cell-based; conditions: A549, 72 h
How it was run: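 Alamar blue assay in IMDM/20% FBS at 37 °C, 5% CO2. Cells were exposed to the two agents together for 72 h, with 5–6 h Alamar blue and fluorescence at 530/590 nm. IC50 in combination was determined. CI50 = IC50Ac/IC50As + IC50Bc/IC50Bs, comparing combination with single-agent IC50s.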

[16] = tested on: A549; test: Synergistic antiproliferative activity against human A549 cells assessed as combination index incubated for 72 hrs presence of adriamycin by alamar blue assay; assay type: functional
[17] = Microsomal stability in human liver microsomes assessed as half life at 0.5 uM prewarmed for 5 mins followed by NADPH addition and measured for 90 mins by LC-MS/MS analysis; assay type: ADME, Microsome; conditions: time 95 min
How it was run: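 Incubation held 0.8 mg/mL human liver microsomes, MgCl2, potassium phosphate buffer pH 7.4 and 0.5 μM compound. After 5 min prewarming at 37 °C, NADPH started the reaction.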

Sequence of Histone deacetylase 1 (Q13547 whole entry): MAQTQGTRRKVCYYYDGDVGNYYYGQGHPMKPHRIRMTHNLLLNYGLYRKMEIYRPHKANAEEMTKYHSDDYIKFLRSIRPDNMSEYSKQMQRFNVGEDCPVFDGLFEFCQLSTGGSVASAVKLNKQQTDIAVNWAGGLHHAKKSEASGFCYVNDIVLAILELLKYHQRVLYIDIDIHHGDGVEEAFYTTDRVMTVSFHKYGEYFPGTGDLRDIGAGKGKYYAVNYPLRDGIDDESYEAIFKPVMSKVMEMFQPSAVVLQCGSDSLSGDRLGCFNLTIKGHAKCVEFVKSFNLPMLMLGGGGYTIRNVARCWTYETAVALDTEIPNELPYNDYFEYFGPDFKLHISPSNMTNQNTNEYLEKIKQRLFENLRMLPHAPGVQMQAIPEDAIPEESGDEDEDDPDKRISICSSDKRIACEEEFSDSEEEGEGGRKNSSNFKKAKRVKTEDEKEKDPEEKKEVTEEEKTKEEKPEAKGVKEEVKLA

SMILES	IC50 [1]	IC50 [2]	IC50 [3]	IC50 [4]	IC50 [5]	IC50 [6]	IC50 [7]	inhibition [8]	growth at 10 µM [9]	growth at 10 µM [10]	growth at 10 µM [11]	Ratio IC50 [12]	growth at 10 µM [13]	IC50 [14]	IC50 [15]	CI [16]	half-life at 0.5 µM [17]
O=C1CN(Cc2ccc(C(=O)NO)cc2)C(=O)[C@@H](Cc2c[nH]c3ccccc23)N1	8.02 µM	0.00073 µM	5.62 µM	4.37 µM	2.56 µM	0.105 µM	1.8 µM	Dose-Dependent Effect	104%	97.6%	83%	–	–	–	–	–	–
O=C(NO)c1ccc(CN2CC(=O)N(Cc3ccccc3)[C@H](Cc3ccccc3)C2=O)cc1	9.64 µM	0.00983 µM	–	–	–	–	–	–	58.6%	–	94.8%	981	66.5%	100 µM	8.17 µM	0.676	9.7 h
